The list is not random: actives were taken first. Their share in the collection is about 2.1%.
p97 ATPase inh = human p97 ATPase inhibition. recombinant p97 ATPase, Kinase-Glo ATP luminescence, 3 h. inhibition, % at 8 µM. 220,000 compounds, 0.42% hits. AID 1481; in the data active = inhibition above about 15%
Target sequence (P55072 whole entry, looked up): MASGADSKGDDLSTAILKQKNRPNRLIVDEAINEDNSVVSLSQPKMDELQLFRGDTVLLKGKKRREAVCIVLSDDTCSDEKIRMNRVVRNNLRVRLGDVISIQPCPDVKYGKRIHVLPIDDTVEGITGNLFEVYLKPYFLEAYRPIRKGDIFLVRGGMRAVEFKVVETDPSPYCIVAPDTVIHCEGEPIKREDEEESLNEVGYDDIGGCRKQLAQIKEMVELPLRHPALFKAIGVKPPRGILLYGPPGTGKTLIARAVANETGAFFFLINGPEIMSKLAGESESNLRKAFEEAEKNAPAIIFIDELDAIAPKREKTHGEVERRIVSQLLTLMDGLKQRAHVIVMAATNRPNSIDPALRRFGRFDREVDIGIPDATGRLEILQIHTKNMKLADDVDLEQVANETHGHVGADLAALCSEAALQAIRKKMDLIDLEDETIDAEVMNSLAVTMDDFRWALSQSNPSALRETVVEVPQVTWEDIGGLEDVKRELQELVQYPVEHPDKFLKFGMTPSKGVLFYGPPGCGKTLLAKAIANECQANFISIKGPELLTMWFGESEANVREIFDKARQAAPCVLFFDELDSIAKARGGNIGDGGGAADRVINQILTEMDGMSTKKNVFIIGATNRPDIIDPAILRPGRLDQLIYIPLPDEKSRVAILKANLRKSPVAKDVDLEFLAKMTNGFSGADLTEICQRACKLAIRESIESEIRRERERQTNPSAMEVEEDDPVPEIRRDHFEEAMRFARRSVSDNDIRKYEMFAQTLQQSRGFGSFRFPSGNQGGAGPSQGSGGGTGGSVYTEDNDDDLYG
Runt-CBFb FRET = blocks binding of human RUNX1 Runt domain to CBFb | Q01196+Q13951 | Cerulean-Runt/Venus-CBFb FRET ratio 530/480, 1 h | inhibition, % at 20 µM | 220,000 compounds, 0.46% hits | AID 1496;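 active = inhibition over about 50% at 20 µM in the single-dose screen, limit read from the data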
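Assay system: Cerulean-tagged RUNX1 Runt domain (FRET donor) fusion protein / Amount: 100 nM each of Venus-CBFb and Cerulean-Runt domain / Medium: Tris buffer pH 7.5 with salts and BSA / Also added: Venus-CBFb 100 nM / Schedule: 1 h complex formation plus 1 h compound treatment, room temperature / Signal: FRET fluorescence / Read-out: loss of energy transfer signal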
Tb hexokinase = blocks Trypanosoma brucei hexokinase 1 activity; inhibition, % at 10 µM; recombinant TbHK1, G6PDH-coupled NADH A340; 220,000 compounds, 0.11% hits;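 active = inhibition of 50% or more in the single-dose primary screen; inactive = inhibition below 50%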
Hck Nef HTS = inhibitors of human Hck kinase activated by Nef. P08631. Recombinant Hck-YEEI plus Nef, Z-Lyte FRET kinase assay. inhibition, % at 20 µM. 220,000 compounds, 0.68% hits;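 active = Hck-Nef kinase inhibition above about 50%, limit read from the data; inactive = inhibition below that limit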
Runt-SMMHC FRET = blocks binding of human RUNX1 Runt domain to CBFb-SMMHC; Q01196+Q13951; Cerulean-Runt/Venus-CBFb-SMMHC FRET ratio 530/480, 1 h; inhibition, % at 20 µM; 220,000 compounds, 0.74% hits; AID 1434;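 active = mean inhibition across duplicate retests at 20 µM reaching about 50%, limit read from the data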;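 also: inhibitors lower the FRET ratio by blocking Runt binding to CBFb-SMMHC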
RanGTP-Imp inh = disruptors of Ran-importin-beta complex formation – biochemical, FRET, CFP-Ran, YFP-importin-beta, homogeneous, primary screen; inhibition, % (no concentration beside the values); AID 2216; 300,000 compounds, 1.1% hits; cell-free CFP-Ran/YFP-importin-beta FRET ratio;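 active = more than half of the replicate wells show a fall in the fluorescence ratio signal beyond about 16%, limit read from the data, passing the limit was not always enough; inconclusive = exactly half of the replicate wells pass the set limit; inactive = fewer than half of replicates pass the limit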
YIC FRET counter = counter-screen YIC FRET for RanGTP-importin-beta inhibitors. AID 435026. Purified YIC probe, intramolecular FRET ratio YFP/CFP. IC50, µM. shares compounds with RanGTP-Imp inh. 1,000 compounds, 40% hits;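 active = fitted half-maximal inhibitory concentration no more than tenfold above the top dose tested; inconclusive = flat fit with 30 to 70% activity, or poor fit; inactive = half-maximal concentration beyond tenfold above the top dose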
Hits are given with their value.

Screening CC(C)NC(=O)NC(=O)COC(=O)c1ccccc1O returned p97 ATPase inh inactive, Runt-CBFb FRET inactive, Tb hexokinase inactive, Hck Nef HTS inactive, Runt-SMMHC FRET inactive, RanGTP-Imp inh 16 and YIC FRET counter inactive.
O=C(OCCCOC(=O)c1ccc(Br)o1)c1ccc(Br)o1 was read as RanGTP-Imp inh inactive.
`COc1nc(-c2cccc([N+](=O)[O-])c2)nc2ccccc12` gave p97 ATPase inh inactive, Runt-CBFb FRET inactive, Tb hexokinase inactive, Hck Nef HTS inactive, Runt-SMMHC FRET inactive and RanGTP-Imp inh inactive.
For O=C1/C(=C\c2ccco2)CCC/C1=C\c1ccco1 the results were p97 ATPase inh inactive, Runt-CBFb FRET inactive, Tb hexokinase inactive, Hck Nef HTS inactive, Runt-SMMHC FRET inactive and RanGTP-Imp inh inactive.
Screening O=c1cc(N2CCC3(CC2)OCCO3)[nH]c(=O)n1-c1ccc(Br)cc1 returned p97 ATPase inh inactive, Runt-CBFb FRET inactive, Tb hexokinase inactive, Hck Nef HTS inactive, Runt-SMMHC FRET inactive, RanGTP-Imp inh 16.8 and YIC FRET counter inactive.
Screening CCCn1cnc2cc(NCc3ccc(Br)cc3)ccc21 returned RanGTP-Imp inh 19.4 and YIC FRET counter inactive.
Screening CCC(=O)N1CCc2cc(S(=O)(=O)N3CCN(c4ccccc4Cl)CC3)ccc21 returned RanGTP-Imp inh inactive.
For CCOC(=O)/C(C#N)=C/c1ccc(N2CCN(C)CC2)cc1 the results were p97 ATPase inh inactive, Runt-CBFb FRET inactive, Tb hexokinase inactive, Hck Nef HTS inactive, Runt-SMMHC FRET inactive, RanGTP-Imp inh 19.6 and YIC FRET counter 15.7.
Screening O=C(CSc1nnc(CNC(=O)c2ccco2)o1)Nc1ccccc1 returned p97 ATPase inh inactive, Runt-CBFb FRET inactive, Tb hexokinase inactive, Hck Nef HTS inactive, Runt-SMMHC FRET inactive and RanGTP-Imp inh inactive.
Cc1c(Cl)c([N+](=O)[O-])nn1CCCC(=O)Nc1sc2c(c1C(N)=O)CCC(C)C2 (configuration not stated) was read as p97 ATPase inh inactive, Runt-CBFb FRET inactive, Tb hexokinase inactive, Hck Nef HTS inactive, Runt-SMMHC FRET inactive, RanGTP-Imp inh 24.4 and YIC FRET counter inactive.
For O=c1cc(CN2CCN(Cc3ccccc3)CC2)c2ccc(O)cc2o1 the results were RanGTP-Imp inh 38.2 and YIC FRET counter 10.2.
`O=C(O)CCC(=O)NNc1nc2ccccc2nc1-c1ccccc1` gave p97 ATPase inh inactive, Runt-CBFb FRET inactive, Tb hexokinase inactive, Hck Nef HTS inactive, Runt-SMMHC FRET inactive and RanGTP-Imp inh inactive.
For Cc1ccc(C(=O)NNC2CC(=O)N(c3ccc4c(c3)OCCO4)C2=O)cc1 (configuration not stated) the results were p97 ATPase inh inactive, Tb hexokinase inactive, Hck Nef HTS inactive, Runt-SMMHC FRET inactive, RanGTP-Imp inh 18 and YIC FRET counter inactive.
`Cc1onc(-c2ccc(Cl)cc2Cl)c1C(=O)/C=C/N(C)C` gave p97 ATPase inh inactive, Runt-CBFb FRET inactive, Tb hexokinase inactive, Hck Nef HTS inactive, Runt-SMMHC FRET inactive and RanGTP-Imp inh inactive.
Screening Cc1cccnc1NC(=O)c1csnn1 returned p97 ATPase inh inactive, Runt-CBFb FRET inactive, Tb hexokinase inactive, Hck Nef HTS inactive, Runt-SMMHC FRET inactive and RanGTP-Imp inh inactive.
`O=C(NNc1c2ccccc2nc2ccccc12)C(O)c1ccccc1` (configuration not stated) gave p97 ATPase inh inactive, Runt-CBFb FRET inactive, Tb hexokinase inactive, Hck Nef HTS inactive, Runt-SMMHC FRET inactive, RanGTP-Imp inh 33.7 and YIC FRET counter inactive.
For Cc1ccc(NC(=O)c2ccc3nsnc3c2)c(Cl)c1 the results were RanGTP-Imp inh inactive.
`O=C(NNc1c2ccccc2nc2ccccc12)C12CC3CC(CC(C3)C1)C2` gave p97 ATPase inh inactive, Runt-CBFb FRET inactive, Tb hexokinase inactive, Hck Nef HTS inactive, Runt-SMMHC FRET inactive, RanGTP-Imp inh 24.3 and YIC FRET counter inactive.
Screening CCOC(=O)C1Nc2ccc(C(=O)O)cc2C2C=CCC12 (configuration not stated) returned RanGTP-Imp inh inactive.
`Fc1ccccc1N1CCN(c2nc3ccccc3n3nnnc23)CC1` gave p97 ATPase inh inactive, Runt-CBFb FRET inactive, Tb hexokinase inactive, Hck Nef HTS inactive, Runt-SMMHC FRET inactive, RanGTP-Imp inh 17.2 and YIC FRET counter 27.1.
Screening CCCCc1cc(-c2n[nH]c(=S)o2)c2ccccc2n1 returned RanGTP-Imp inh 20.1 and YIC FRET counter inactive.
Screening C/C(=N\NC(=O)c1ccc([N+](=O)[O-])cc1)c1c(O)cc(C)oc1=O returned p97 ATPase inh inactive, Runt-CBFb FRET inactive, Tb hexokinase inactive, Hck Nef HTS inactive, Runt-SMMHC FRET inactive and RanGTP-Imp inh inactive.
For COc1cc(/C=C/C(=O)OCC(=O)Nc2cc(C)c(C)cc2[N+](=O)[O-])ccc1O the results were p97 ATPase inh inactive, Runt-CBFb FRET inactive, Tb hexokinase inactive, Hck Nef HTS inactive, Runt-SMMHC FRET inactive and RanGTP-Imp inh inactive.
`CC1CC(C)CN(c2cc(=O)n(Cc3ccc(F)cc3)c(=O)[nH]2)C1` (configuration not stated) gave p97 ATPase inh inactive, Runt-CBFb FRET inactive, Tb hexokinase inactive, Hck Nef HTS inactive, Runt-SMMHC FRET inactive, RanGTP-Imp inh 60 and YIC FRET counter inactive.
`COc1ccc(OCC(=O)NNc2c3ccccc3nc3ccccc23)cc1` gave p97 ATPase inh inactive, Runt-CBFb FRET inactive, Tb hexokinase inactive, Hck Nef HTS inactive, Runt-SMMHC FRET inactive, RanGTP-Imp inh 27.4 and YIC FRET counter inactive.
Cc1cccc(Oc2nc(-c3cccc([N+](=O)[O-])c3)nc3ccccc23)c1C was read as p97 ATPase inh inactive, Runt-CBFb FRET inactive, Tb hexokinase inactive, Hck Nef HTS inactive, Runt-SMMHC FRET inactive, RanGTP-Imp inh 20.7 and YIC FRET counter inactive.
N#C/C(=C\c1ccc(N2CCOCC2)o1)C(=O)NCC1CCCO1 (configuration not stated) was read as p97 ATPase inh inactive, Runt-CBFb FRET inactive, Tb hexokinase inactive, Hck Nef HTS inactive, Runt-SMMHC FRET inactive and RanGTP-Imp inh inactive.
For COCCNC(=O)C(c1ccc(F)cc1)N(C(=O)CCC(=O)Nc1ccccn1)c1ccc(C)cc1 (configuration not stated) the results were RanGTP-Imp inh inactive.
For COc1ccc(OC)c(Nc2c3ccccc3nc3ccccc23)c1 the results were RanGTP-Imp inh 32.5 and YIC FRET counter inactive.
`Cc1cc(Br)cc(Br)c1OCC(=O)NNC(=O)c1ccoc1C` gave RanGTP-Imp inh inactive.
Screening N#C/C(=C\c1ccc(OCCN2CCOCC2)cc1)C(=O)Nc1ccccc1 returned RanGTP-Imp inh inactive.

Screens as filed in PubChem.
